Sampled rows, rich in hits. Any-hit rate of the full collection: about 1.4%.
NS3 helicase inh = inhibitors of Hepatitis C virus NS3 helicase; NS3 helicase DNA unwinding, Cy5 molecular beacon fluorescence; inhibition, % at 10.9 µM; 290,000 tested, 0.56% active; AID 1800;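 active = inhibition above the mean of all tested compounds plus 3 SD, set per campaign, cut at about 35% in these data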
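Material: hepatitis C virus NS3 helicase domain fragment enzyme; measured by: Cy5 fluorescence, 0 and 60 min reads; control set: DMSO and thioflavine S; incubation: 60 min unwinding reaction at 25 °C after ATP addition; read-out basis: % inhibition from 60/0 min fluorescence ratio, DMSO 0%, thioflavine S 100%; repeats: singlicate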
Fh CTSL1 inh = counter-screen for PFM18AAP inhibitors: inhibitors of F. hepatica cathepsin L1. recombinant F. hepatica cathepsin L1, Z-Leu-Arg-MCA fluorescence. inhibition, % at 5.96 µM. 300,000 tested, 0.49% active. AID 1906;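 active = inhibition above the mean of all tested compounds plus 3 SD, set per screening campaign, cut at about 17% in these data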
EBNA-1 inh = blocks EBNA-1 binding to DNA; inhibition, % at 14.8 µM; EBNA-1 DNA binding, fluorescence polarization; 300,000 tested, 0.34% active; AID 1950; in the data active = inhibition above about 28%
ZTA DNA inh = ZTA (EBV) inhibition in EBNA-1 counter-screen. P03206. ZTA-DNA binding, fluorescence polarization. inhibition, % at 11 µM. 320,000 tested, 0.15% active. AID 2234; in the data active = inhibition above about 33%
Target sequence (P03206 whole entry, looked up): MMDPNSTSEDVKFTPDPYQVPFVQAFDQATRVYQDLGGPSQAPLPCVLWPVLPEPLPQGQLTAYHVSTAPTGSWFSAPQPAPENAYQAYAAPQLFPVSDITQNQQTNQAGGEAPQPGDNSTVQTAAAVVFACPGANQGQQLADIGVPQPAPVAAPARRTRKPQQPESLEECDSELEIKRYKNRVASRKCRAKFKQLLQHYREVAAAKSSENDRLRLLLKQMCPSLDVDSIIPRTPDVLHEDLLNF
NS3 helicase cf = confirmation of Hepatitis C virus NS3 helicase inhibitors; shares compounds with NS3 helicase inh; NS3 helicase DNA unwinding, Cy5 molecular beacon fluorescence; inhibition, % at 10.9 µM; 1,600 tested, 31% active; AID 1943;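 active = inhibition above the mean of all tested compounds plus 3 SD, cutoff set per campaign, cut at about 36% in these data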
DNA FID counter = counter-screen for HCV NS3 helicase inhibitors: DNA intercalator displacement | shares compounds with NS3 helicase inh | DNA fluorescent intercalator displacement, fluorescence | inhibition, % at 7.9 µM | 1,600 tested, 4% active | AID 1945; in the data active = inhibition above about 37%;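 note: higher means more displacement of ethidium bromide from the DNA hairpin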
DNA FID DR = counter-screen for HCV NS3 helicase inhibitors: DNA intercalator displacement dose response; shares compounds with NS3 helicase inh; fluorescent intercalator displacement from DNA, fluorescence; IC50, µM; 120 tested, under 10 active; AID 2172; call rule not given here
Each line names hits and unclear results; the compound was inactive in the other large screens (follow-up assays come after a bar, where shown).

CCCCCC(=O)N/N=C/c1ccc([N+](=O)[O-])o1	NS3 helicase inh 39 | NS3 helicase cf inactive | DNA FID counter inactive
COC/C=C/C1=CC2=CC(=O)C(C)(OC(=O)c3cnc4ccccc4n3)C(=O)C2=CN1c1ccc(CO)cc1 (centres undefined)	NS3 helicase inh 49.8 | NS3 helicase cf 42.2 | DNA FID counter inactive
CCC(C)[C@H](NC(=O)N1CCn2c1nc1ccccc12)C(=O)NCCc1ccccc1 (some centres undefined)	none
CC(=O)N1CCc2c(sc(NC(=O)C3COc4ccccc4O3)c2C(N)=O)C1 (centres undefined)	none
COc1cccc(Oc2cn[nH]c2-c2ccc(OCC(=O)NN)cc2O)c1	none
Cc1ccccc1S(=O)(=O)Nc1nc2ccccc2nc1N1CCc2ccccc2C1	none
Cc1noc(C)c1S(=O)(=O)N(CC(=O)NCCc1ccccc1)c1ccc(C(C)C)cc1	NS3 helicase inh 37 | NS3 helicase cf inactive | DNA FID counter inactive
CN=c1scc(-c2cccs2)n1/N=C/c1ccc(O)c(O)c1O	NS3 helicase inh 54 | NS3 helicase cf inactive | DNA FID counter inactive
O=C(Cn1c(=O)n(Cc2ccco2)c(=O)c2c3c(sc21)CCCC3)Nc1ccccc1	NS3 helicase inh 47.2 | NS3 helicase cf inactive | DNA FID counter inactive
COc1ccc(C(=O)O)cc1NC(=S)NC(=O)/C=C/c1ccc(C(C)C)cc1	NS3 helicase inh 43.4 | NS3 helicase cf 58.3 | DNA FID counter inactive
Cn1c(-c2ccccc2)cc(=O)c2ccccc21	none
COC(=O)c1ccc(Cn2nnc3c(=O)[nH]c(C4CCCN(S(=O)(=O)c5ccc(C)cc5)C4)nc32)cc1 (centres undefined)	none
COc1ccc(/C=N/NC(=O)c2cccc(NC(=O)c3ccccc3Cl)c2)cc1	NS3 helicase inh 61.0 | NS3 helicase cf inactive | DNA FID counter inactive
CC(C)CNC(=S)NC1CC2CCCC(C1)N2Cc1cccs1 (centres undefined)	none
COc1ccc(C2/C(=C(/O)c3ccc(C)cc3)C(=O)C(=O)N2c2ccccn2)cc1OC (centres undefined)	none
Cc1ccc2nc(-c3ccccc3Cl)cc(C(=O)Nc3cc(C)on3)c2c1	none
COc1ccccc1N1C(=N)S/C(=C\c2ccc(-c3ccccc3C(=O)O)o2)C1=O	NS3 helicase inh 41 | NS3 helicase cf 40 | DNA FID counter inactive
CCNc1ccccc1CP(=O)(c1ccccc1)c1ccccc1O (centres undefined)	NS3 helicase inh 64 | NS3 helicase cf inactive | DNA FID counter inactive
Cc1cccc(N/N=C/c2ccc(O)c(O)c2O)c1	NS3 helicase inh 38 | NS3 helicase cf inactive | DNA FID counter inactive
COc1ccc([N+](=O)[O-])cc1NCc1cccc([N+](=O)[O-])c1	NS3 helicase inh 41 | NS3 helicase cf inactive | DNA FID counter inactive
Cc1ccc(NC(=O)CSc2nc(=O)n(CCN3CCOCC3)c3c2CCCC3)cc1	none (no result: NS3 helicase inh)
CCOc1ccc(NC(=O)CN(c2ccc(C)cc2)S(=O)(=O)c2c(C)nn(C)c2C)cc1	none
O=C(CCc1nc2ccccc2c(=O)[nH]1)Nc1ccc(F)c([N+](=O)[O-])c1	NS3 helicase inh 51.6 | NS3 helicase cf inactive | DNA FID counter inactive
CCN(CC)CCn1c(=S)[nH]c2cc(Cl)ccc2c1=O	none
O=C(NN1C(=O)/C(=C/C=C/c2ccco2)SC1=S)c1ccncc1	NS3 helicase inh 40, EBNA-1 inh 51, ZTA DNA inh 74 | NS3 helicase cf 78 | DNA FID counter inactive
O=C(O)c1ccc(N2C(=O)CC(SC(=NCc3ccc4c(c3)OCO4)Nc3ccccc3)C2=O)cc1 (centres undefined)	none
CCOC(=O)c1c(N)sc(=S)c2c1CCC2	NS3 helicase inh 57.6 | NS3 helicase cf inactive | DNA FID counter inactive
CC(C)C(C(=O)O)N1C(=O)/C(=C/C=C/c2ccco2)SC1=S (centres undefined)	NS3 helicase inh 44, EBNA-1 inh 42, ZTA DNA inh 99 | NS3 helicase cf 78 | DNA FID counter inactive
O=C(Nc1ccccc1N1CCOCC1)c1cccnc1Cl	NS3 helicase inh 53 | NS3 helicase cf inactive | DNA FID counter inactive
O=C(COC(=O)c1ccccc1SCC(=O)N1CCCC1)Nc1ccccc1	NS3 helicase inh 38 | NS3 helicase cf inactive | DNA FID counter inactive
CNc1ccccc1C(C)(C)c1cc(-c2ccco2)n[nH]1	NS3 helicase inh 41 | NS3 helicase cf inactive | DNA FID counter inactive
Cc1ccc(OCC(=O)N/N=C\c2ccc(-c3cccc(C(=O)O)c3)o2)c(C)c1	NS3 helicase inh 43 | NS3 helicase cf 91 | DNA FID counter inactive
COC1=C/C(=C/c2c(N)n3nc(-c4ccc(C)cc4)sc3nc2=O)C=CC1=O	NS3 helicase inh 44 (no result: Fh CTSL1 inh, EBNA-1 inh, ZTA DNA inh) | NS3 helicase cf inactive | DNA FID counter inactive
CSc1ccc(CN2CCCC(CNC(=O)c3ccc(F)cc3)C2)cc1 (centres undefined)	NS3 helicase inh 43 | NS3 helicase cf inactive | DNA FID counter inactive
CC1CN(C(=O)CSc2ncnc3sccc23)CC(C)O1 (centres undefined)	none
O=C(Nc1ccccc1)C1=C(O)CC(c2ccoc2)CC1=Nc1ccccc1 (centres undefined)	NS3 helicase inh 41.2, Fh CTSL1 inh 22.4 | NS3 helicase cf inactive | DNA FID counter inactive
O=C(Nc1ccc2oc(-c3ccncc3)nc2c1)c1ccccc1	none
COc1ccc2cc(-c3cc(C(=O)O)c4ccccc4n3)ccc2c1	NS3 helicase inh 39.7 | NS3 helicase cf 45.2 | DNA FID counter inactive
COc1ccc(NC(=O)c2c(NC(=O)CCC(=O)O)sc(-c3ccccc3)c2C)cc1	NS3 helicase inh 37 | NS3 helicase cf 53 | DNA FID counter inactive
CC(=O)c1ccccc1NS(=O)(=O)c1c(C)nn(-c2ccccc2)c1C	none
CCCNC(=S)Nc1ccc(Nc2ccccc2)cc1	none
CC(C)CCNC(=O)C1c2ccccc2Oc2ccccc21	none
COc1cccc(NC(=O)CCc2c(C)nn(-c3ccc(N4CCOCC4)nn3)c2C)c1	none
COc1ccccc1C1C2=C(CCCC2=O)N(CC(=O)O)C2=C1C(=O)CCC2	NS3 helicase inh 41 | NS3 helicase cf inactive | DNA FID counter inactive
COCCOC(=O)c1[nH]c2c(c1C)C(=O)CC(c1ccco1)C2 (centres undefined)	NS3 helicase inh 47 | NS3 helicase cf inactive | DNA FID counter inactive
CCOC(=O)N1CCC(Nc2c(NCCCOC)c(=O)c2=O)CC1	none
N#Cc1ccc(-c2ccco2)nc1SCC(=O)c1ccc(Cl)cc1	NS3 helicase inh 38 | NS3 helicase cf inactive | DNA FID counter inactive
CC(=O)C1=C(O)C(=O)N(c2ccc(O)cc2)C1c1ccc(Cl)cc1 (centres undefined)	none
Cn1cc(Cl)c(C(=O)Nc2nc3ccc(Cl)cc3s2)n1	none
NC(=O)c1cccc2ccccc12	none
Cc1c(C(=O)c2ccc(F)cc2F)c2ccccn2c1CCC#N	NS3 helicase inh 49 | NS3 helicase cf inactive | DNA FID counter inactive
